Reference: article PMC3149845 (The Journal of neuroscience : the official journal of the …, 2011)
Peptide text beside a SMILES is read from it.

Experiments:
[1] = target: hTas1R2:S40T/I67S+hTas1R3 (Homo sapiens, UniProt Q8TE23, I67S/S40T); experiment: Ca2+ mobilization, mutated human receptor; type: cell-based; details: aspartame 10mM, neotame 1mM, sucralose 2 mM; compared with hTas1R2/hTas1R3
Method in brief: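 Mutant hTas1R2 with hTas1R3 and Gα16-gust44 in HEK293E cells (50,000/well, 0.06 μg each plasmid per well); 44 h post-transfection, loaded with 3 μM Fluo-4 AM in HBSS/20 mM HEPES for 1 h. Fluorescence (ex 488/em 525 nm) recorded every 2 s, tastant at 30 s, 150 s further. ΔF/F normalized to the hTas1R2/hTas1R3 sucralose (2 mm) maximum; three independent experiments; one-way ANOVA with Tukey test.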

[2] = test system: All the human and squirrel monkey mutants; experiment: Ca2+ mobilization, control response of all mutants; type: cell-based; details: sucralose 2 mM
Method in brief: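 HEK293E cells grown at 37°C in Opti-MEM with 5% FBS and seeded at 50,000/well. Cells co-lipofected with Tas1R plasmids and Gα16-gust44 (0.06 μg each per well); medium changed at 20 h, assayed 24 h later. Cells loaded 1 h with Fluo-4 AM in HEPES-buffered HBSS. Tastant added at 30 s; fluorescence (ex 488/em 525 nm) read every 2 s for 150 s more. ΔF/F normalised to human receptor maximal sucralose response; mean ± SEM, three independent experiments.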

hTas1R2:S40T/I67S+hTas1R3, sequence (Q8TE23 20-839 S40T/I67S): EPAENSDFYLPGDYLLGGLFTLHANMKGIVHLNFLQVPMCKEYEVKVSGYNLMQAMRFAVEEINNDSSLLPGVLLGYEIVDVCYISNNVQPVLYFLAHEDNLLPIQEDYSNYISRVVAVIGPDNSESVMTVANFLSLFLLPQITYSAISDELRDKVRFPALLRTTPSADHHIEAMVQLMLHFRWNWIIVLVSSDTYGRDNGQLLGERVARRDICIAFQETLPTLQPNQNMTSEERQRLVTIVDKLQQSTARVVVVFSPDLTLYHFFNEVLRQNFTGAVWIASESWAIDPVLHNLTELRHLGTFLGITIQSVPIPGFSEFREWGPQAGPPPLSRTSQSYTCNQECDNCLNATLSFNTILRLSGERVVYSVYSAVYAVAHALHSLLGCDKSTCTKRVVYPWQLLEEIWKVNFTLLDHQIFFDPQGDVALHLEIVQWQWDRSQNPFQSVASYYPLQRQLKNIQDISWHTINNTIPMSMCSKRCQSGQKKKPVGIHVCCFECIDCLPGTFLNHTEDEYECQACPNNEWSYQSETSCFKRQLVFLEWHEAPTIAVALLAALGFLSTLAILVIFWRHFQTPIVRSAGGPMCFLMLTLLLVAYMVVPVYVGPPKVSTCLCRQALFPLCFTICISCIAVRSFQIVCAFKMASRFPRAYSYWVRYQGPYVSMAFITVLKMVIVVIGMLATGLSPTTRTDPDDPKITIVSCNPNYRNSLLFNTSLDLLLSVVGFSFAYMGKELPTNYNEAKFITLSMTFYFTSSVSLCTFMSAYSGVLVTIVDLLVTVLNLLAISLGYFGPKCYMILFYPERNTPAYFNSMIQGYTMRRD
hTas1R2:S40T/I67S+hTas1R3, sequence (Q7RTX0 21-852 partner): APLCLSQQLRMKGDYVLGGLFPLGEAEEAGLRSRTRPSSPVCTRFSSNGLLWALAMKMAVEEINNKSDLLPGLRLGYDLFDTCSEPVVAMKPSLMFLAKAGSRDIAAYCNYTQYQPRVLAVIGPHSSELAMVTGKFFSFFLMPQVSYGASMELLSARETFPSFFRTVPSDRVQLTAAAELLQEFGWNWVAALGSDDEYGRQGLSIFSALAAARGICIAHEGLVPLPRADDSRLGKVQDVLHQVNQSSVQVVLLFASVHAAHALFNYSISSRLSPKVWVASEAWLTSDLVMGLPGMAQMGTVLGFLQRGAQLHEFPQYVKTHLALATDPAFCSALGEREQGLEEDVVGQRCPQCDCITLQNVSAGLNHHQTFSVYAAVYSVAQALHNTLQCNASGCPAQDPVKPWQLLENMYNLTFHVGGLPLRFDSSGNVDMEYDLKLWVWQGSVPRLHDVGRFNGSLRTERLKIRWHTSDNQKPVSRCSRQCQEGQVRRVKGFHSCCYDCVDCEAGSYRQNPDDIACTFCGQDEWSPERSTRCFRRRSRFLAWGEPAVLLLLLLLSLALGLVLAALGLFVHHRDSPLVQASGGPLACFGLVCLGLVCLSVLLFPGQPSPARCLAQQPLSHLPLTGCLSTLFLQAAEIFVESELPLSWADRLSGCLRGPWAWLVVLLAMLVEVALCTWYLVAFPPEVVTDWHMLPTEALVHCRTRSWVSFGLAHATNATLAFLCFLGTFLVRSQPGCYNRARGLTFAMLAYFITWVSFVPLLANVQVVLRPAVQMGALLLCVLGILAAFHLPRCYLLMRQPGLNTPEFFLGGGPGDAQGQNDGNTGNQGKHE

SMILES	calcium response to sweetener [1]	calcium response to the control sweetener [2]
COC(=O)[C@H](Cc1ccccc1)NC(=O)[C@@H](N)CC(=O)O [aspartame, L-α-aspartly-L-phenylalanine methyl ester] (H-Asp-Phe-OMe)	greater than multiple mutants that contained the D142E mutant	–
OC[C@H]1O[C@H](O[C@]2(CCl)O[C@H](CCl)[C@@H](O)[C@@H]2O)[C@H](O)[C@@H](O)[C@H]1Cl [sucralose]	–	significant level of response
